High-throughput results deposited in PubChem by The Scripps Research Institute Molecular Screening Center.
In the library only some 3.9% were active in any assay of this set; here they are far more common.
TAAR1 antagonist = human TAAR1 antagonists, primary screen, Fluo-8 calcium fluorescence, CHO RD-HGA16 cells | antagonist | inhibition, % at 3 µM | hit rate 1.5% among 360,000;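 active means inhibition above a per-plate cutoff, the mean inhibition of test compounds on that plate plus 3 SD, cut at about 49% in these data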;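 further: 0% = DMSO plus EC80 beta-PEA response and 100% = DMSO alone without agonist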
Target sequence (Q96RJ0 whole entry, looked up): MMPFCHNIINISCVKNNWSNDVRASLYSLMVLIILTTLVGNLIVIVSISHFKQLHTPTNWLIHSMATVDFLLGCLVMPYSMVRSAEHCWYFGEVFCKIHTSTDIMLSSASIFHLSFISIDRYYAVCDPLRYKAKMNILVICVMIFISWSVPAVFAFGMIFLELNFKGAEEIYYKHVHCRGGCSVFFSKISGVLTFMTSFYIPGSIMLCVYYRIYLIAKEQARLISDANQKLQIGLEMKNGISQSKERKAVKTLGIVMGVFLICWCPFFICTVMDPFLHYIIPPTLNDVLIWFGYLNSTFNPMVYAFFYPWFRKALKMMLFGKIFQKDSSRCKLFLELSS
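Test system: CHO RD-HGA16 cells bearing hTAAR1 | Reagent: β-PEA, EC80 | Compound dosing: 3 µM, single point | Schedule: Dye loading 75 min at 37 °C, then 30 min room temperature | Signal: Calcium fluorescence with Fluo-8 | Evaluation: Percent inhibition of PEA-evoked calcium signal, max/basal emission ratio | Control set: DMSO-only wells and EC80 β-PEA-stimulated wells | Repeats: Singlicate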
OX1R antag-1 = antagonists of human orexin 1 receptor (OX1R). Orexin/Hypocretin receptor type 1 (Homo sapiens), O43613. OX1R-expressing cells, FRET antagonist read-out. inhibition, % at 6.6 µM. hit rate 1.8% among 330,000; in the data active means inhibition mostly above about 38%, no sharp cut-off; inactive means mostly below about 40%;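 further: 0% = agonist challenge alone and 100% = reference antagonist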
CHO parental Ca = ATP-evoked calcium signal inhibitors, parental CHO, primary screen, counter-screen for OX1R antagonist project, cell-based, fluorescence, Fluo-8 calcium dye; inhibition, % at 5.6 µM; AID 463079, 2010; hit rate 0.63% among 330,000; parental CHO-K1, ATP-induced calcium, Fluo-8 fluorescence;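 active means inhibition above that plate's mean sample inhibition plus 3 SD, cut at about 26% in these data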;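 further: 0% = ATP-challenged DMSO wells and 100% = DMSO wells without ATP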
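Assay system: untransfected parental CHO cell line. Also added: ATP agonist challenge. Dosing: one dose, 5.6 µM nominal. Measured by: Fluo-8 fluorescence. Read-out: % inhibition. Benchmarks: ATP wells versus no-ATP DMSO wells. Repeats: no replicates.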
OX1R antag-2 = OX1R (HCRTR1) antagonists, primary screen, fluorescence, CHO/OX1R cells, Fluo-8 calcium, orexin A; Orexin/Hypocretin receptor type 1 (Homo sapiens), O43613; inhibition, % at 5 µM; hit rate 0.43% among 330,000; Fluo-8 calcium fluorescence;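 active means inhibition above its plate's threshold, mean inhibition of all tested compounds on the plate plus 3 SD, cut at about 37% in these data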;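 further: 0% = orexin A challenge wells and 100% = SB-334867-A antagonist wells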
TAAR1 agonist = human TAAR1 agonists, primary screen, Fluo-8 calcium fluorescence, CHO RD-HGA16 cells; vehicle wells 0%, saturating PEA agonist 100%; activation, % at 3 µM; AID 624467, 2012; hit rate 0.99% among 360,000; Trace amine-associated receptor 1 (Homo sapiens), Q96RJ0;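 active means activation above the mean activation of all test compounds in the run plus 3 SD, cut at about 38% in these data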
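test system = CHO RD-HGA16 cells carrying human TAAR1 plus Gα16 | schedule = 17-24 h seeding, 75 min 37 °C dye, 30 min RT | compound dosing = 3 µM single concentration | control set = DMSO and PEA EC100 | replicates = n 1 | signal = Fluo-8 fluorescence, 5 s baseline then 140 s kinetic read | measure = percent activation vs PEA EC100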
OX1R HTRF conf = OX1R (HCRTR1) antagonists, confirmation, cell-based, HTRF | OX1R-expressing cells, HTRF antagonist assay | AID 492964, 2010 | hit rate 49% among 1,800 | shares compounds with OX1R antag-1 | inhibition, % at 6.6 µM; in the data active means inhibition above about 55%;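 further: CHO cells expressing OX1R stimulated with orexin A at about EC80; 0% = agonist challenge alone and 100% = reference antagonist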
CHO-K1 HTRF cnt = signal inhibition in parental CHO-K1 cells, counter-screen for OX1R antagonist project, cell-based, HTRF. hit rate 48% among 1,800. inhibition, % at 6.6 µM. HTRF counterscreen. shares compounds with OX1R antag-1. AID 493232, 2011; in the data active means inhibition above about 17%;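 further: 0% = agonist challenge with vehicle and 100% = vehicle alone without agonist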
Numbers without * were called inactive.

OCCN1CCN(c2ncnc3c2ncn3[C@H]2CN(Cc3ccncc3)C[C@@H](CO)O2)CC1 was read as TAAR1 antagonist -5 and TAAR1 agonist 1.
COc1ccc(CCNC(=O)CC2Nc3ccccc3NC2=O)cc1 (stereo not given) was read as TAAR1 antagonist 1, OX1R antag-1 35, CHO parental Ca -18, OX1R antag-2 -35 and TAAR1 agonist 13.
Screening Cc1nnc(NC(=O)C2CCCN2S(=O)(=O)c2ccc(Cl)cc2)s1 (stereo not given) returned TAAR1 antagonist -3, OX1R antag-1 18, CHO parental Ca -5, OX1R antag-2 -20 and TAAR1 agonist 5.
Screening O=C(Nc1cccc(Cl)c1)c1cc(N=Nc2ccc([N+](=O)[O-])cc2Cl)ccc1O returned TAAR1 antagonist 8, OX1R antag-1 77*, CHO parental Ca 14, OX1R antag-2 21, TAAR1 agonist 4, OX1R HTRF conf 57* and CHO-K1 HTRF cnt 23*.
Cc1nc(SCc2nc3ccc(C(=O)c4ccccc4)cc3[nH]2)c2oc3ccccc3c2n1 was read as TAAR1 antagonist 25, OX1R antag-1 31, CHO parental Ca -18, OX1R antag-2 27 and TAAR1 agonist 10.
Screening O=C1NCCN1c1ncc([N+](=O)[O-])s1 returned TAAR1 antagonist -13, OX1R antag-1 82*, CHO parental Ca 6, OX1R antag-2 -2, TAAR1 agonist 1, OX1R HTRF conf 63* and CHO-K1 HTRF cnt 88*.
CCC/C=C/c1ccc(CN2C(CC(C)C)C(=O)N(Cc3cn(Cc4ccco4)nn3)CCS2(=O)=O)cc1 (stereo not given) was read as TAAR1 antagonist -4 and TAAR1 agonist 2.
Screening O=C(CSc1nc2ccccc2[nH]1)Nc1cc(C(F)(F)F)ccc1N1CCOCC1 returned TAAR1 antagonist 6, OX1R antag-1 87*, CHO parental Ca -16, OX1R antag-2 26, TAAR1 agonist 4, OX1R HTRF conf 53 and CHO-K1 HTRF cnt 1.
CS(=O)(=O)c1ccc(NC(=O)c2ccc3c(c2)S(=O)(=O)N=C2CCCCCN23)cc1 was read as TAAR1 antagonist 9, OX1R antag-1 22, CHO parental Ca -3, OX1R antag-2 -12 and TAAR1 agonist 3.
For Cc1ccc(-c2nc3ccccc3o2)cc1NC(=O)Cc1cccs1 the results were TAAR1 antagonist -3, OX1R antag-1 0, CHO parental Ca 2, OX1R antag-2 2 and TAAR1 agonist 2.
COC(=O)c1ccccc1NC(=O)c1cc[n+](C)cc1 was read as TAAR1 antagonist -10, OX1R antag-1 83*, CHO parental Ca 1, OX1R antag-2 -5, TAAR1 agonist 1, OX1R HTRF conf 33 and CHO-K1 HTRF cnt 49*.
`CC1CCC(C(C)C)C(OC(=O)C[n+]2cc(-c3ccc(Cl)cc3)n3c2CCC3)C1` (stereo not given) gave TAAR1 antagonist -19, OX1R antag-1 102*, CHO parental Ca -6, OX1R antag-2 -24, TAAR1 agonist 5, OX1R HTRF conf 19 and CHO-K1 HTRF cnt 4.
O=C(NCCCN1CCOCC1)c1cc2cc(Br)ccc2oc1=O was read as TAAR1 antagonist 5, OX1R antag-1 124*, CHO parental Ca -20, OX1R antag-2 -18, TAAR1 agonist 10, OX1R HTRF conf 42 and CHO-K1 HTRF cnt 41*.
Screening CCc1nc2c(OCCOc3ccc(F)cc3)cccn2c1N(C)C(=O)c1ccc(OC)cc1 returned TAAR1 antagonist -5 and TAAR1 agonist 2.
Screening CC(C)Nc1nc(NCCOc2ccccc2)c2sccc2n1 returned TAAR1 antagonist 9 and TAAR1 agonist 2.
CCn1c(O)c(/C=C2\C=Nc3ccccc32)sc1=O was read as TAAR1 antagonist 21, OX1R antag-1 86*, CHO parental Ca -20, OX1R antag-2 16, TAAR1 agonist 2, OX1R HTRF conf 86* and CHO-K1 HTRF cnt 6.
`CNc1ccc(/C=C(\CCC(=O)O)c2nc3ccccc3s2)cc1[N+](=O)[O-]` gave TAAR1 antagonist -2, OX1R antag-1 87*, CHO parental Ca 15, OX1R antag-2 -5, TAAR1 agonist 1, OX1R HTRF conf 24 and CHO-K1 HTRF cnt 12.
CC(C)N(C)c1ncnc2c1ncn2[C@H]1CN(Cc2ccc(F)cc2)C[C@@H](CO)O1 was read as TAAR1 antagonist -23 and TAAR1 agonist 1.
CC1CCN(S(=O)(=O)CCNC(=O)c2ccccc2)CC1 was read as TAAR1 antagonist 4, OX1R antag-1 89*, CHO parental Ca -8, OX1R antag-2 -12, TAAR1 agonist 2, OX1R HTRF conf 9 and CHO-K1 HTRF cnt 2.
Cc1ccsc1C(=O)Nc1ccc(O)c(-c2nc3ccccc3s2)c1 was read as TAAR1 antagonist -27, OX1R antag-1 81*, CHO parental Ca 0, OX1R antag-2 -6, TAAR1 agonist -1, OX1R HTRF conf 73* and CHO-K1 HTRF cnt 2.
Cc1ccc(C(=O)NCC(c2ccco2)N2CCc3ccccc3C2)cc1C (stereo not given) was read as TAAR1 antagonist -28, OX1R antag-1 17, CHO parental Ca -25, OX1R antag-2 -36 and TAAR1 agonist 12.
`CCOC(=O)c1cc2c(=O)n3ccccc3nc2n(CC(C)C)c1=NC(=O)c1ccco1` gave TAAR1 antagonist 11, OX1R antag-1 117*, CHO parental Ca -5, OX1R antag-2 -32, TAAR1 agonist 14, OX1R HTRF conf 54 and CHO-K1 HTRF cnt 40*.
Screening CCn1c(O)c(C=Nc2ccccc2)n(-c2ccccc2)c1=S returned TAAR1 antagonist 3, OX1R antag-1 38, CHO parental Ca -2, OX1R antag-2 -6 and TAAR1 agonist 9.
For CCCCN1C=CC(=C2N=c3cccc([N+](=O)[O-])c3=N2)C=C1 the results were TAAR1 antagonist 11, OX1R antag-1 157*, CHO parental Ca 6, OX1R antag-2 -1, TAAR1 agonist 1, OX1R HTRF conf 59* and CHO-K1 HTRF cnt 100*.
Screening CCCNC(=O)C(NS(=O)(=O)c1cccc2nsnc12)c1ccccc1 (stereo not given) returned TAAR1 antagonist -26, OX1R antag-1 98*, CHO parental Ca -20, OX1R antag-2 -31, TAAR1 agonist 2, OX1R HTRF conf 64* and CHO-K1 HTRF cnt 36*.
COC(=O)C1=C(C)N(Cc2ccc(C(F)(F)F)cc2)C(=NCc2ccccc2C(F)(F)F)NC1c1ccc(Cl)cc1 (stereo not given) was read as TAAR1 antagonist 7 and TAAR1 agonist 3.
For Cc1ccccc1S(=O)(=O)N(C)C[C@@H]1OCc2cn(nn2)CCCC(=O)N([C@@H](C)CO)C[C@H]1C the results were TAAR1 antagonist 5 and TAAR1 agonist 0.
